From PubChem BioAssay AID624038 (The Scripps Research Institute Molecular Screening Center, 2012)
Hit rate of the full screen: of about 360,000 compounds, about 1,100 (0.31%) were called active.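 How the source made its calls: active means activation above the run cutoff, the mean activation of all test compounds plus 3 SD (cut at about 18% in these data); inactive means the rest.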 The sample as a whole holds a higher share of actives than the screen did.

Target: Muscarinic acetylcholine receptor M5 (Homo sapiens) (UniProt P08912)
Experiment: human M5 muscarinic receptor positive allosteric modulators, primary screen, CHO-K1 cells, Fluo-8 calcium fluorescence (AID 624038)
Conditions: CHO-K1 hM5, Fluo-8 calcium, ACh EC20 PAM; at 3 µM; stronger effect = higher value; 0% = ACh EC20, 100% = ACh EC100
Method in brief: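 system = human M5 receptor in CHO-K1 cells | compound = one concentration, 3 µM final (nominal) | schedule = Post-acetylcholine fluorescence recording 140 s | signal = Fluo-8 calcium dye fluorescence, kinetic read | benchmarks = low control EC20 acetylcholine (0%), high control EC100 acetylcholine (100%) | repeats = singlicate, one well per test compound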

Muscarinic acetylcholine receptor M5 (Homo sapiens), sequence (P08912 whole entry, looked up): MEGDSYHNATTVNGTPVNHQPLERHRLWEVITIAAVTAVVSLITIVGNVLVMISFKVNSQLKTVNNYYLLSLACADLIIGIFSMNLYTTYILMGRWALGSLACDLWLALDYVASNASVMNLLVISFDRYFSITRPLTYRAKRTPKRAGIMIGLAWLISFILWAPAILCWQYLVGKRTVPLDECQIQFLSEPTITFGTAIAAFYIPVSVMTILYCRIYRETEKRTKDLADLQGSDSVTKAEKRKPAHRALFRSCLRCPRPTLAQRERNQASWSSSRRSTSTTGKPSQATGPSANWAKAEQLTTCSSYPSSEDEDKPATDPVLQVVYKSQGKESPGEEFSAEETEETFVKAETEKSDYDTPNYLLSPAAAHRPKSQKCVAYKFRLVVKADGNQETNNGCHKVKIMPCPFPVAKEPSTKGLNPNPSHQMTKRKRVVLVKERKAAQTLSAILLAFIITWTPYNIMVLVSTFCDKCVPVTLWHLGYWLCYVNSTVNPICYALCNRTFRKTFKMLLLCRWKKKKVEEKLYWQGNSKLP

Question: With CC=C(C)C(=O)OC1CCN2CC=C(COC(=O)C(O)(C(C)OC)C(C)(C)O)C12 (stereo not given) as the compound, how does the activation read?
Answer: 19.2% (active)

Question: Which activation does the source give for COc1ccc(-n2c(-c3ccccc3)nc3ccccc3c2=O)cc1 here?
Answer: 14.8% (inactive)

Question: Which activation does the source give for COC(=O)CN(CCCl)P1(=O)OCCCN1CCCl (stereo not given) here?
Answer: -10.4% (inactive)

Question: For O=[N+]([O-])c1cnc2ccc3ccccc3c2c1, which activation is on record?
Answer: 3.69% (inactive)

Question: How did the activation turn out when CCOP(=S)(OCC)SCOC(=O)NCC(=O)OC was run?
Answer: 0.05% (inactive)
